According to ChEMBL document CHEMBL3286377, “Microwave-assisted synthesis of C-8 aryl and heteroaryl inosines and determination of their inhibitory activities against Plasmodium falciparum purine nucleoside phosphorylase” (Eur J Med Chem, 2014):
Calls of active or inactive are those of the source. No cut-off for these calls is given here.

How the values were obtained:
Influenza B virus = assay: Antiviral activity against Influenza B virus assessed as inhibition of virus-induced cytopathicity at 100 uM by cell-based assay; type: functional, organism-based
In short: (§1)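 Inhibition of virus-induced cytopathicity in confluent cell monolayers (HEL, Vero, HeLa or MDCK cells), tested at varying compound concentrations with 100 µM the level assessed. Cytopathicity was scored once it was complete in untreated virus-infected controls. Activity is expressed as EC50, the concentration reducing virus-induced cytopathicity by 50%.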

[1] = tested on: Vesicular stomatitis virus; assay: Antiviral activity against Vesicular stomatitis virus assessed as inhibition of virus-induced cytopathicity at 100 uM by cell-based assay; type: functional, organism-based
In short: (§2)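 Confluent HEL, Vero, HeLa or MDCK monolayers were infected with 100 CCID50 of virus in the presence of varying compound concentrations, with 100 µM the level assessed. Cytopathic effect was recorded once it was complete in untreated infected controls. EC50 is the concentration reducing virus-induced cytopathicity by 50%.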

[2] = Hydrolytic stability of the compound in citrate buffer at 50 uM at pH 5 up to 24 hrs by HPLC analysis; type: physicochemical; settings: pH 5, 24 h
In short: (§3)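 A 5 mM DMSO stock was diluted to 50 µM final in phosphate (pH 7.4), citrate (pH 5.0) or trifluoroacetate (pH 1.2) buffer and incubated at 37 °C. Aliquots taken at 0, 0.5, 1, 4 and 24 h were analysed by reverse-phase HPLC. The mobile phase ran from 10 to 100% acetonitrile against water with 0.05% TFA over 20 min, at 1.0 mL/min.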

HeLa = assay: Cytotoxicity against human HeLa cells up to 100 uM; type: cell-based
Human alphaherpesvirus 2 [3] = assay: Antiviral activity against Herpes simplex virus type 2 Lyons assessed as inhibition of virus-induced cytopathicity at 100 uM by cell-based assay; type: functional, organism-based
In short: (§4)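 Confluent HEL, Vero, HeLa or MDCK monolayers were infected with 100 CCID50 of virus in the presence of varying compound concentrations. Activity is expressed as EC50, the concentration that halves virus-induced cytopathicity.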

Coxsackievirus B4 = assay: Antiviral activity against Coxsackievirus B4 assessed as inhibition of virus-induced cytopathicity at 100 uM by cell-based assay; type: functional, organism-based; in short: as §4
CCRF-CEM = assay: Cytotoxicity against human CEM cells up to 100 uM; type: cell-based
HEL = assay: Cytotoxicity against HEL up to 100 uM; type: cell-based; settings: human
[4] = Half life of the compound in trifluoroacetate buffer at 50 uM at pH 1.2 by HPLC analysis; type: physicochemical; in short: as §3
Influenza A virus H3N2 = assay: Antiviral activity against Influenza A virus H3N2 assessed as inhibition of virus-induced cytopathicity at 100 uM by cell-based assay; type: functional, organism-based; in short: as §1
MDCK = assay: Cytotoxicity against MDCK cells up to 100 uM; type: cell-based, Canis lupus familiaris; settings: dog
Vaccinia virus = assay: Antiviral activity against Vaccinia virus Lederle assessed as inhibition of virus-induced cytopathicity at 100 uM by cell-based assay; type: functional, organism-based; settings: Orthopoxvirus vaccinia; in short: as §2
Punta Toro virus = assay: Antiviral activity against Punta Toro virus assessed as inhibition of virus-induced cytopathicity at 100 uM by cell-based assay; type: functional, organism-based; in short: as §4
Vero = assay: Cytotoxicity against African green monkey Vero cells up to 100 uM; type: cell-based; settings: chlorocebus sabaeus
Human alphaherpesvirus 1 [5] = assay: Antiviral activity against Herpes simplex virus type 1 KOS assessed as inhibition of virus-induced cytopathicity at 100 uM by cell-based assay; type: functional, organism-based; in short: as §4
Sindbis virus = assay: Antiviral activity against Sindbis virus assessed as inhibition of virus-induced cytopathicity at 100 uM by cell-based assay; type: functional, organism-based; in short: as §4
Human respirovirus 3 = assay: Antiviral activity against Parainfluenza virus 3 assessed as inhibition of virus-induced cytopathicity at 100 uM by cell-based assay; type: functional, organism-based; in short: as §4
Influenza A virus = assay: Antiviral activity against Influenza A virus H1N1 assessed as inhibition of virus-induced cytopathicity at 100 uM by cell-based assay; type: functional, organism-based; in short: as §1
Human alphaherpesvirus 2 [6] = assay: Antiviral activity against Herpes simplex virus type 2 G assessed as inhibition of virus-induced cytopathicity at 100 uM by cell-based assay; type: functional, organism-based; settings: strain G; in short: as §4
[7] = tested on: Respiratory syncytial virus; assay: Antiviral activity against Respiratory syncytial virus Long assessed as inhibition of virus-induced cytopathicity at 100 uM by cell-based assay; type: functional, organism-based; in short: as §4
[8] = Hydrolytic stability of the compound in phosphate buffer at 50 uM at pH 7.4 up to 24 hrs by HPLC analysis; type: physicochemical; settings: pH 7.4, 24 h; in short: as §3
Human alphaherpesvirus 1 [9] = assay: Antiviral activity against thymidine kinase-deficient ACV-resistant Herpes simplex virus type 1 KOS assessed as inhibition of virus-induced cytopathicity at 100 uM by cell-based assay; type: functional, organism-based; in short: as §2
Plasmodium falciparum = assay: Inhibition of Plasmodium falciparum PNP expressed in Escherichia coli BL21(DE3) using inosine as substrate at 200 uM by spectrophotometric analysis
[10] = tested on: Mammalian orthoreovirus 1; assay: Antiviral activity against Reovirus 1 assessed as inhibition of virus-induced cytopathicity at 100 uM by cell-based assay; type: functional; in short: as §4

COc1ccc(-c2nc3c(=O)[nH]cnc3n2[C@@H]2O[C@H](CO)[C@@H](O)[C@H]2O)cc1
Activity (Influenza B virus): inactive
Activity [1]: inactive
Stability [2]: Stable
Activity (HeLa): Non-toxic
Activity (Human alphaherpesvirus 2 [3]): inactive
Activity (Coxsackievirus B4): inactive
Activity (CCRF-CEM): Non-toxic
Activity (HEL): Non-toxic
half-life at 50 µM [4]: 5 h
Activity (Influenza A virus H3N2): inactive
Activity (MDCK): Non-toxic
Activity (Vaccinia virus): inactive
Activity (Punta Toro virus): inactive
Activity (Vero): Non-toxic
Activity (Human alphaherpesvirus 1 [5]): inactive
Activity (Sindbis virus): inactive
Activity (Human respirovirus 3): inactive
Activity (Influenza A virus): inactive
Activity (Human alphaherpesvirus 2 [6]): inactive
Activity [7]: inactive
Stability [8]: Stable
Activity (Human alphaherpesvirus 1 [9]): inactive
inhibition (Plasmodium falciparum): inactive
Activity [10]: inactive
